Experimental data: ChEMBL document CHEMBL1131529, “Novel tetranuclear orthometalated complexes of Pd(II) and Pt(II) derived from p-isopropylbenzaldehyde thiosemicarbazone with cytotoxic activity in cis-DDP resistant tumor cell lines. Interaction of these complexes with DNA” (J Med Chem, 1998)
Values joined by “and” are separate entries in the source; they are usually repeats but may differ in a detail not shown here. Equal values may be shown once.

What was measured:
PAM-RAS (Mus musculus) = test: Inhibitory activity against PAM-RAS cell line
PAM = test: Inhibitory activity against PAM cell line; assay type: functional, cell-based, Mus musculus
In short: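 Murine keratinocytes, normal Pam and H-ras-transformed Pam-Ras, were grown in DMEM with 10% FCS and 2 mM glutamine. They were seeded at 10^4 cells/well, preincubated 3–4 h, then given compounds at 0–100 µM final for 24 h. MTT was added to 1 mg/mL for 5 h at 37 °C and absorbance read at 520 nm. IC50 came from % survival vs concentration plots, in quadruplicate.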

GLIOMA#112 = test: Inhibitory activity against GLIOMA#112 cell line; assay type: functional, cell-based, Homo sapiens
In short: (§1)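 Cells were seeded at 10^4/well and treated 24 h with compounds at 0–100 µM final (solvent ≤10%). Survival was measured by MTT reduction (1 mg/mL, 5 h) read at 520 nm. IC50 came from survival–concentration curves, in quadruplicate.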

NIH3T3 = test: Inhibitory activity against 3T3 cell line; assay type: functional, cell-based, Mus musculus
In short: (§2)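 HeLa cervical carcinoma cells were grown in DMEM with 10% FCS, and NIH 3T3 cells in DMEM with 10% newborn calf serum. Both were seeded at 10^4 cells/well and exposed 24 h to compounds at 0–100 µM final (ethanol or DMSO ≤10%). MTT was added to 1 mg/mL for 5 h at 37 °C and A520 read. IC50 came from survival curves, in quadruplicate.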

GLIOMA#108 = test: Inhibitory activity against GLIOMA#108 cell line; assay type: functional, cell-based, Homo sapiens
In short: as §1

Jurkat = test: Inhibitory activity against JURKAT cell line; assay type: functional, cell-based, Homo sapiens
In short: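 Compounds were added at 0–100 µM final (ethanol or DMSO vehicle, ≤10%) for 24 h. MTT was added to 1 mg/mL for 5 h at 37 °C and absorbance read at 520 nm. IC50 came from % survival vs concentration curves, in quadruplicate.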

HeLa = test: Inhibitory activity against HeLa cell line; assay type: functional, cell-based, Homo sapiens
In short: as §2

Compound | IC50 (PAM-RAS (Mus musculus); Mus musculus, PAM-RAS) | IC50 (PAM; Mus musculus, PAM) | IC50 (GLIOMA#112; glioma#112) | IC50 (PAM-RAS (Mus musculus); pam-ras) | IC50 (NIH3T3) | IC50 (GLIOMA#108; glioma#108) | IC50 (PAM; pam) | IC50 (Jurkat) | IC50 (HeLa) | IC50 (GLIOMA#112; Homo sapiens, GLIOMA#112) | IC50 (GLIOMA#108; Homo sapiens, GLIOMA#108)
COc1cccc2c1C(=O)c1c(O)c3c(c(O)c1C2=O)C[C@@](O)(C(=O)CO)C[C@@H]3O[C@H]1C[C@H](N)[C@H](O)[C@H](C)O1 [DOXORUBICIN] | 156 µM | 150 µM |  |  |  |  |  |  |  |  | 
CISPLATIN |  |  | 120 µM | 165 µM | 35 µM | 86 µM | 164 µM | 22 µM | 7 µM |  | 
Tetrameric orthoplatinated p-isopropylbenzaldehyde thiosemicarbazone |  |  | 27 µM | 9 µM | 21 µM | 54 µM | 30 µM | 7 µM | 20 µM |  | 
COc1cc([C@@H]2c3cc4c(cc3[C@@H](O[C@@H]3O[C@@H]5CO[C@@H](C)O[C@H]5[C@H](O)[C@H]3O)[C@H]3COC(=O)[C@H]23)OCO4)cc(OC)c1O [ETOPOSIDE] | 136 µM | 180 µM |  |  |  |  |  |  |  | 62 µM | 76 µM
Tetrameric orthopalladated p-isopropylbenzaldehyde thiosemicarbazone |  |  | 50 µM and 35 µM | 37 µM and 5 µM |  | 40 µM and 62 µM |  | 6 µM and 7 µM |  |  | 
